High-throughput results from PubChem BioAssay.
Fh CTSL1 inh – Fasciola hepatica cathepsin L1 inhibitors, primary screen, counter-screen for PFM18AAP inhibitor project, biochemical, QFRET, fluorogenic peptide substrate | recombinant F. hepatica cathepsin L1, Z-Leu-Arg-MCA fluorescence | inhibition, % at 5.96 µM | 300,000 tested, 0.49% active | AID 1906, 2009;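 active means inhibition above the mean of all tested compounds plus 3 SD, set per screening campaign, cut at about 17% in these data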;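 further: 0% = plate median of test compound wells and 100% = 1 µM Z-Phe-Ala-diazomethylketone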
AHR act – AHR activators, primary screen, cell-based, luminescence, luciferase reporter, human; Aryl hydrocarbon receptor (Homo sapiens), P35869; AHR-responsive luciferase reporter cells; activation, % at 5 µM; 320,000 tested, 2.5% active; in the data active means activation above about 47%;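 further: 0% = vehicle wells and 100% = reference agonist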
HDAC3 inh – HDAC3 deacetylase inhibitors, primary screen, biochemical, fluorescence, cell-free homogeneous; Histone deacetylase 3 (Homo sapiens), O15379; recombinant HDAC3, fluorogenic peptide/trypsin coupled; inhibition, % at 8.3 µM; 320,000 tested, 0.15% active; AID 2718, 2010; in the data active means inhibition above about 26%, passing the limit was not always enough
SENP1 FRET inh – human SENP1 catalytic domain inhibitors, primary screen, biochemical, FRET, uHTS. inhibition, % at 10 µM. 360,000 tested, 0.21% active. recombinant SENP1 catalytic domain, CyPet-SUMO1-YPet FRET cleavage. Sentrin-specific protease 1 (Homo sapiens), Q9P0U3;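 active means inhibition at least 30% at 10 µM, raw YFP signal under a set limit, fluorescence ratio 0.5 to 1.5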;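 further: 0% = enzyme with DMSO and 100% = no enzyme wells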
Target sequence (Q9P0U3 419-644 limits assumed): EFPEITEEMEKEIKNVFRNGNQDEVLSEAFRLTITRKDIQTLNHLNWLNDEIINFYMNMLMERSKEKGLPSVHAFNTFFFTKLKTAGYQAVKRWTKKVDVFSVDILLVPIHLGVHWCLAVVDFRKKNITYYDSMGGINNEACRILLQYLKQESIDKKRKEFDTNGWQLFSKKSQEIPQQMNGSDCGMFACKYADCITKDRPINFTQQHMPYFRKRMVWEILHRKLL
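Test system: hSENP1 catalytic domain, recombinant; Amount: 20 pM final SENP1 enzyme; Medium: Tris pH 8 buffer plus EDTA, NaCl, BME, BSA, NP40, catalase; Schedule: 50 min enzyme reaction, room temperature, light-protected; Technique: FRET fluorescence in CFP and YFP emission channels; Controls: no-enzyme wells low, DMSO-plus-enzyme wells high control.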
GAA850 FXN act – FXN promoter activators, primary screen, cell-based, luciferase luminescence, HEK293 lucGAA850. 360,000 tested, 0.56% active. activation, % at 6 µM. HEK293 lucGAA850 FXN promoter luciferase reporter, 24 h; percent of 10 µM SAHA response. AID 540364, 2011;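 active means activation above the average of all compounds screened plus 3 SD, cutoff fixed separately per campaign, cut at about 7.5% in these data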;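 further: 0% = DMSO wells and 100% = 10 µM SAHA wells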
PfM18AAP inh – PfM18AAP inhibitors, malaria aminopeptidase, primary screen, biochemical, QFRET, recombinant enzyme | AID 1822, 2009 | inhibition, % at 7.35 µM | 290,000 tested, 1.2% active | M18 aspartyl aminopeptidase (Plasmodium falciparum 3D7) | H-Glu-NHMec fluorogenic cleavage;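 active means inhibition above the campaign mean inhibition over all tested compounds plus 3 SD, cut at about 28% in these data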;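 further: 0% = plate median of test compound wells and 100% = 2 mM ZnCl2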
* marks the source's active call; other numbers are inactive results; x = no result given. Rows were chosen to be rich in hits. Some 4.2% of all compounds tested hit in one or more screens of this group.

SMILES	Fh CTSL1 inh	AHR act	HDAC3 inh	SENP1 FRET inh	GAA850 FXN act	PfM18AAP inh
COc1cccc(NC(=O)CN(C)C(=O)c2ccccc2OCc2c(C)noc2C)c1	26.6*	5.0	-2.5	-0.5	0.5	x
CC(C)C[C@H](CO)Nc1nc(Nc2cccc(Cl)c2)c2ncn(C(C)C)c2n1	7.2	18.6	9.1	-5.9	-10.0	x
Cc1ccc(NC(=S)NNC(=O)c2ccccc2O)c(C)c1	2.8	0.9	-0.8	0.2	-1.0	25.0
O=C(Nc1cccc(Cl)c1)c1nc[nH]c1C(=O)N1CCN(c2ccccc2)CC1	x	3.7	-1.4	2.7	-0.6	x
COC(=O)c1ccc(C(=O)OC)c(NC2=NS(=O)(=O)c3ccccc32)c1	1.6	0.6	0.4	-4.2	-1.0	4.3
CCCCC/C(=N\NC(=O)Nc1ccccc1)c1ccccc1	25.4*	16.5	-5.8	4.0	-0.6	3.3
COC(=O)C1=C(C(=O)OC)SC2(S1)C(C(=O)OC)=C(C(=O)OC)SC1=C2c2cc(C)ccc2NC1(C)C	0.1	0.4	9.5	-1.2	1.3	29.3*
COc1cc([C@H]2Oc3c(OC)cc(CCCO[C@@H]4O[C@H](CO)[C@@H](O)[C@H](O)[C@H]4O)cc3[C@@H]2CO)ccc1O	0.9	-1.4	1.3	-0.7	0.5	x
Cc1ccc[n+](CC(=O)Nc2ccc([N+](=O)[O-])cc2)c1	31.4*	3.1	4.6	1.1	1.0	-11.0
CC(Oc1ccccc1)C(=O)N=C1SC2CS(=O)(=O)CC2N1c1cccc(F)c1 (centres undefined)	-1.0	-2.1	1.0	1.7	1.0	-3.4
CCn1c(=N)n(CC(=O)c2ccc(OC)cc2)c2ccccc21	-1.4	66.4*	0.2	0.1	2.5	-10.4
Cn1c(SCC(=O)Nc2ccc(F)cc2F)nnc1-c1cccnc1	3.9	48.0*	2.3	2.2	1.0	-8.8
CCc1ccc(C(=O)/C=C/c2ccc([N+](=O)[O-])o2)cc1	5.5	0.8	3.5	-0.3	-0.4	3.7
Cc1ccc2ncnc(Nc3ccc(C)c(C)c3)c2c1	2.1	50.2*	-1.0	-2.9	-2.8	6.7
COc1ccc(-c2nnc(N3CCCCC3)c3ccccc23)cc1	5.7	-1.7	3.4	0.4	-0.2	-0.7
CN(C)c1cc(-c2ccc(C#N)cc2)oc(=O)c1Cl	4.6	-5.0	0.7	-1.4	-0.4	5.6
CC(C)c1ccc(NC(=O)[C@H](NC(=O)[C@@H]2Cc3ccccc3CN2)c2ccccc2)cc1	0.0	8.5	17.1	-0.8	-3.9	3.3
COc1cccc(C(=O)Nc2ccc(NC(C)=O)cn2)c1	20.4*	18.2	3.8	-31.0	1.3	-1.1
N#Cc1c(N2CCCC2)nc(N)c2c(N)nc(N3CCCC3)cc12	110.3*	44.8	-11.7	-27.7	-0.5	1.1
Cc1ccc(C(=O)Nc2cccc3cccnc23)cc1C	0.3	43.3	-6.4	1.6	6.9	4.6
Cc1ccc(C(=O)N/C(=C/c2ccco2)C(=O)OCN2C(=O)c3ccccc3C2=O)cc1	43.0*	4.5	7.2	2.3	2.6	-1.6
O=C1CCC[C@@H]2C[C@@]3(C[C@@H]4CCN1[C@H]24)Nc1cc(Cl)ccc1NC3=NC1CCCCC1	x	x	x	5.4	-0.5	x
CC(=O)Nc1c(Br)cc2c(c1Br)Cc1cc(Br)ccc1-2	x	x	x	1.3	1.9	x
Cc1c(C(=O)Nc2ccncc2)oc2ccccc12	3.2	24.5	3.3	1.7	-0.7	-4.3
Cc1c(C(=O)Nc2ccccn2)oc2c(Cl)cccc12	-4.0	74.4*	2.0	-0.1	2.6	x
C/C(=N\NC(=O)c1ccc([N+](=O)[O-])cc1)c1cccc([N+](=O)[O-])c1	8.1	7.8	3.4	-0.3	2.0	-1.4
CN1C(=O)C(O)(CC(=O)/C=C/C=C/c2ccccc2)c2ccccc21 (centres undefined)	32.5*	0.8	-1.0	2.6	2.6	-2.6
CCCCNC(=O)C(NC(=O)c1cnc(C)cn1)C(=O)c1ccccc1 (centres undefined)	x	x	x	2.5	x	x
Cn1c(=O)n(CCc2ccccc2)c(=O)c2c1nc1n2CCN1Cc1ccco1	-3.8	66.4*	-0.3	-0.7	-1.3	0.4
